Test results from ChEMBL document CHEMBL4184148 (Bioorg Med Chem Lett, 2017).

Legend:
[1] = test system: Tyrosine-protein kinase ABL1 (Homo sapiens), P00519 [F317I]; assay: Binding affinity to human phosphorylated ABL1 F317I mutant (S229 to K512 residues) expressed in HEK293 cells at 1 uM by Kinomescan method relative to control; type: cell-based
[2] = test system: Tyrosine-protein kinase ABL1 (Homo sapiens), P00519 [Q252H]; assay: Binding affinity to human non-phosphorylated ABL1 Q252H mutant (S229 to K512 residues) expressed in HEK293 cells at 1 uM by Kinomescan method relative to control; type: cell-based
[3] = test system: Tyrosine-protein kinase ABL1 (Homo sapiens), P00519 [Y253F]; assay: Binding affinity to human phosphorylated ABL1 Y253F mutant (S229 to K512 residues) expressed in HEK293 cells at 1 uM by Kinomescan method relative to control; type: cell-based
[4] = target: Bone morphogenetic protein receptor type-2 (Homo sapiens) (UniProt Q13873); assay: Binding affinity to wild-type human partial length BMPR2 (R179 to Q526 residues) expressed in HEK293 cells at 1 uM by Kinomescan method relative to control; type: cell-based
[5] = target: Protein-tyrosine kinase 6 (Homo sapiens) (UniProt Q13882); assay: Binding affinity to wild-type human partial length BRK (L166 to T451 residues) expressed in Escherichia coli BL21 at 1 uM by Kinomescan method relative to control
[6] = target: Tyrosine-protein kinase BTK (Homo sapiens) (UniProt Q06187); assay: Binding affinity to wild-type human full length BTK (M1 to S659 residues) expressed in HEK293 cells at 1 uM by Kinomescan method relative to control; type: cell-based
[7] = target: Calcium/calmodulin-dependent protein kinase kinase 2 (Homo sapiens) (UniProt Q96RR4); assay: Binding affinity to wild-type human partial length CAMKK2 (D65 to V471 residues) expressed in Escherichia coli BL21 at 1 uM by Kinomescan method relative to control
[8] = target: Cyclin-dependent kinase 13 (Homo sapiens) (UniProt Q14004); assay: Binding affinity to wild-type human partial length CDC2L5 (H675 to S1054 residues) expressed in HEK293 cells at 1 uM by Kinomescan method relative to control; type: cell-based
[9] = target: Casein kinase I isoform gamma-2 (Homo sapiens) (UniProt P78368); assay: Binding affinity to wild-type human full length CSNK1G2 (M1 to K415 residues) expressed in Escherichia coli BL21 at 1 uM by Kinomescan method relative to control
In short: (§1)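 Run as one kinome-wide competition binding panel with each compound at a single fixed concentration. Results were plotted as a kinome-wide selectivity map.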

[10] = target: Tyrosine-protein kinase FRK (Homo sapiens) (UniProt P42685); assay: Binding affinity to wild-type human partial length FRK (A215 to F503 residues) expressed in Escherichia coli BL21 at 1 uM by Kinomescan method relative to control
[11] = target: Leukocyte tyrosine kinase receptor (Homo sapiens) (UniProt P29376); assay: Binding affinity to wild-type human partial length LTK (P422 to S744 residues) expressed in Escherichia coli BL21 at 1 uM by Kinomescan method relative to control
[12] = target: MAP kinase-activated protein kinase 2 (Homo sapiens) (UniProt P49137); assay: Binding affinity to wild-type human partial length MAPKAPK2 (V48 to D345 residues) expressed in Escherichia coli BL21 at 1 uM by Kinomescan method relative to control
[13] = target: Dual specificity mitogen-activated protein kinase kinase 4 (Homo sapiens) (UniProt P45985); assay: Binding affinity to wild-type human partial length MEK4 (S84 to D399 residues) expressed in HEK293 cells at 1 uM by Kinomescan method relative to control; type: cell-based
[14] = test system: Hepatocyte growth factor receptor (Homo sapiens), P08581 [M1250T]; assay: Binding affinity to human partial length MET M1250T mutant (D1010 to S1367 residues) expressed in Escherichia coli BL21 at 1 uM by Kinomescan method relative to control
[15] = target: MAP kinase-interacting serine/threonine-protein kinase 1 (Homo sapiens) (UniProt Q9BUB5); assay: Binding affinity to wild-type human full length MKNK1 (M1 to L424 residues) expressed in HEK293 cells at 1 uM by Kinomescan method relative to control; type: cell-based; in short: as §1
[16] = target: Serine/threonine-protein kinase PAK 3 (Homo sapiens) (UniProt O75914); assay: Binding affinity to wild-type human full length PAK3 (M1 to R544 residues) expressed in Escherichia coli BL21 at 1 uM by Kinomescan method relative to control
In short: (§2)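 Kinome-wide competition binding panel run by an outside provider, with each compound tested at a single concentration. Activity is read against the kinase panel.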

[17] = target: Phosphatidylinositol 3-kinase C2 domain-containing subunit gamma (Homo sapiens) (UniProt O75747); assay: Binding affinity to wild-type human partial length PIK3C2G (M1 to I1446 residues) expressed in HEK293 cells at 1 uM by Kinomescan method relative to control; type: cell-based
[18] = target: Serine/threonine-protein kinase pim-2 (Homo sapiens) (UniProt Q9P1W9); assay: Binding affinity to wild-type human partial length PIM2 (M1 to E291 residues) expressed in Escherichia coli BL21 at 1 uM by Kinomescan method relative to control
[19] = target: Serine/threonine-protein kinase PLK2 (Homo sapiens) (UniProt Q9NYY3); assay: Binding affinity to wild-type human partial length PLK2 (H58 to F354 residues) expressed in HEK293 cells at 1 uM by Kinomescan method relative to control; type: cell-based
[20] = target: Proto-oncogene tyrosine-protein kinase receptor Ret (Homo sapiens) (UniProt P07949); assay: Binding affinity to wild-type human partial length RET (E713 to D1014 residues) expressed in Escherichia coli BL21 at 1 uM by Kinomescan method relative to control
[21] = target: Serine/threonine-protein kinase Sgk2 (Homo sapiens) (UniProt Q9HBY8); assay: Binding affinity to wild-type human partial length SGK2 (L54 to C427 residues) expressed in HEK293 cells at 1 uM by Kinomescan method relative to control; type: cell-based
[22] = target: SRSF protein kinase 2 (Homo sapiens) (UniProt P78362); assay: Binding affinity to wild-type human full length SRPK2 (M1 to S686 residues) expressed in Escherichia coli BL21 at 1 uM by Kinomescan method relative to control; in short: as §2
[23] = target: Tyrosine-protein kinase Tec (Homo sapiens) (UniProt P42680); assay: Binding affinity to wild-type human partial length TEC (L341 to D620 residues) expressed in Escherichia coli BL21 at 1 uM by Kinomescan method relative to control
[24] = target: TGF-beta receptor type-2 (Homo sapiens) (UniProt P37173); assay: Binding affinity to wild-type human partial length TGFBR2 (I218 to K567 residues) expressed in Escherichia coli BL21 at 1 uM by Kinomescan method relative to control
[25] = target: Non-receptor tyrosine-protein kinase TYK2 (Homo sapiens) (UniProt P29597); assay: Binding affinity to wild-type human partial length TYK2 JH2 pseudokinase domain (G556 to D888 residues) expressed in HEK293 cells at 1 uM by Kinomescan method relative to control; type: cell-based

Chain of Proto-oncogene tyrosine-protein kinase receptor Ret (Homo sapiens) (P07949 whole entry, the tested form may be a part): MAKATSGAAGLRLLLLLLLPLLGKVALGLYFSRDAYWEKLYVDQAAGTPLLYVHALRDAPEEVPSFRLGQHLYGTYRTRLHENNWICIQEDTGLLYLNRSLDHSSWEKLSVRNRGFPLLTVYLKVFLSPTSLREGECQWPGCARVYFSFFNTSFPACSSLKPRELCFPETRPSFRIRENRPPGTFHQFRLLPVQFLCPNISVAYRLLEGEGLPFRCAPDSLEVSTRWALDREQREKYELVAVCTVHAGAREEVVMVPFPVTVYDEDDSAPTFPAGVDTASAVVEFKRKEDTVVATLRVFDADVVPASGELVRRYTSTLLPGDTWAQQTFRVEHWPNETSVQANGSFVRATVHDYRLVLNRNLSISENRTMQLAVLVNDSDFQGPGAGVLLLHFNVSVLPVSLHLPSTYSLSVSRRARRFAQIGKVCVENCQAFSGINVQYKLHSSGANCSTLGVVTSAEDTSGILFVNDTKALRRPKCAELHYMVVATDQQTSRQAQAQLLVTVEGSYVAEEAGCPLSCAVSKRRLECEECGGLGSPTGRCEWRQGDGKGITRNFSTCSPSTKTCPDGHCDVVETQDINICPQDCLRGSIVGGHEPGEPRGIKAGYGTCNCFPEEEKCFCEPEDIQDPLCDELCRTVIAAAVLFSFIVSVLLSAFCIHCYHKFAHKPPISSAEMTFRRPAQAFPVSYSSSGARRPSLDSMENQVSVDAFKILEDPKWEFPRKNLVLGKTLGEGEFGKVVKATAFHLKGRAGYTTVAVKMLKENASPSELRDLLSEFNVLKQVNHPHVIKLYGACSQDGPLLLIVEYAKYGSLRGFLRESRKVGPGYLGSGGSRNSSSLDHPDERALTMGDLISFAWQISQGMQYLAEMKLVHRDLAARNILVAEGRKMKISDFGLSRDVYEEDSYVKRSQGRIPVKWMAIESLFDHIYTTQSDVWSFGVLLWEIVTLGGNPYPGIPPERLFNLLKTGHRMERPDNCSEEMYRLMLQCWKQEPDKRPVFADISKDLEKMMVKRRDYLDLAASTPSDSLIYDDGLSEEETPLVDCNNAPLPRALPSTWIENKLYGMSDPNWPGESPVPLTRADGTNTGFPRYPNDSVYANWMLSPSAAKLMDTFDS
Chain of Bone morphogenetic protein receptor type-2 (Homo sapiens) (Q13873 whole entry, the tested form may be a part): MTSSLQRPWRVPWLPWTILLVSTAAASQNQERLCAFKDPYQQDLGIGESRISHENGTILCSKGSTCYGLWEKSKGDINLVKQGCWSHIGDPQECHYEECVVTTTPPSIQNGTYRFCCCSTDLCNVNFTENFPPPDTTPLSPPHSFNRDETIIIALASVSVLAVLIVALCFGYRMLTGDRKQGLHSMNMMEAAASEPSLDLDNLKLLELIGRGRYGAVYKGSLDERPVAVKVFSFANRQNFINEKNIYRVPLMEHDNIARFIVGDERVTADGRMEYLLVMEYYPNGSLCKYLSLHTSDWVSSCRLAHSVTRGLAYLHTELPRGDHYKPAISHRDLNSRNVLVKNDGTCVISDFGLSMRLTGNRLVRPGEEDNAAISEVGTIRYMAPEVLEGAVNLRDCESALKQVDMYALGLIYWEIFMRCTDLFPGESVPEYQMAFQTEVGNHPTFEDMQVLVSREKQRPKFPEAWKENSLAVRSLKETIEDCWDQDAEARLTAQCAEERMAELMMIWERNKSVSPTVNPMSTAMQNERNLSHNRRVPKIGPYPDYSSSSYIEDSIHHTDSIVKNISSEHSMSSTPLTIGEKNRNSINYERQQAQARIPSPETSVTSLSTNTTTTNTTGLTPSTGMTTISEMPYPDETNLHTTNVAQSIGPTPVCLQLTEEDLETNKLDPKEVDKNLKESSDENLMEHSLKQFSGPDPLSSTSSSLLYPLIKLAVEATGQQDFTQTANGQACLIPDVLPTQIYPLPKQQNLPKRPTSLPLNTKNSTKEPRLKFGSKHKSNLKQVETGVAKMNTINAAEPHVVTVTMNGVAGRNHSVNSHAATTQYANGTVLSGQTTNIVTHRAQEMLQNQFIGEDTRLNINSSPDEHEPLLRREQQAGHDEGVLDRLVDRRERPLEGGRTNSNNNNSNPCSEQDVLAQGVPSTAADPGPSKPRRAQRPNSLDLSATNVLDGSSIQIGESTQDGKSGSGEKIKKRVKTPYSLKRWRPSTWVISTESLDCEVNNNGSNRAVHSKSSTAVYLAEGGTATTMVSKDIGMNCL
Chain of Phosphatidylinositol 3-kinase C2 domain-containing subunit gamma (Homo sapiens) (O75747 whole entry, the tested form may be a part): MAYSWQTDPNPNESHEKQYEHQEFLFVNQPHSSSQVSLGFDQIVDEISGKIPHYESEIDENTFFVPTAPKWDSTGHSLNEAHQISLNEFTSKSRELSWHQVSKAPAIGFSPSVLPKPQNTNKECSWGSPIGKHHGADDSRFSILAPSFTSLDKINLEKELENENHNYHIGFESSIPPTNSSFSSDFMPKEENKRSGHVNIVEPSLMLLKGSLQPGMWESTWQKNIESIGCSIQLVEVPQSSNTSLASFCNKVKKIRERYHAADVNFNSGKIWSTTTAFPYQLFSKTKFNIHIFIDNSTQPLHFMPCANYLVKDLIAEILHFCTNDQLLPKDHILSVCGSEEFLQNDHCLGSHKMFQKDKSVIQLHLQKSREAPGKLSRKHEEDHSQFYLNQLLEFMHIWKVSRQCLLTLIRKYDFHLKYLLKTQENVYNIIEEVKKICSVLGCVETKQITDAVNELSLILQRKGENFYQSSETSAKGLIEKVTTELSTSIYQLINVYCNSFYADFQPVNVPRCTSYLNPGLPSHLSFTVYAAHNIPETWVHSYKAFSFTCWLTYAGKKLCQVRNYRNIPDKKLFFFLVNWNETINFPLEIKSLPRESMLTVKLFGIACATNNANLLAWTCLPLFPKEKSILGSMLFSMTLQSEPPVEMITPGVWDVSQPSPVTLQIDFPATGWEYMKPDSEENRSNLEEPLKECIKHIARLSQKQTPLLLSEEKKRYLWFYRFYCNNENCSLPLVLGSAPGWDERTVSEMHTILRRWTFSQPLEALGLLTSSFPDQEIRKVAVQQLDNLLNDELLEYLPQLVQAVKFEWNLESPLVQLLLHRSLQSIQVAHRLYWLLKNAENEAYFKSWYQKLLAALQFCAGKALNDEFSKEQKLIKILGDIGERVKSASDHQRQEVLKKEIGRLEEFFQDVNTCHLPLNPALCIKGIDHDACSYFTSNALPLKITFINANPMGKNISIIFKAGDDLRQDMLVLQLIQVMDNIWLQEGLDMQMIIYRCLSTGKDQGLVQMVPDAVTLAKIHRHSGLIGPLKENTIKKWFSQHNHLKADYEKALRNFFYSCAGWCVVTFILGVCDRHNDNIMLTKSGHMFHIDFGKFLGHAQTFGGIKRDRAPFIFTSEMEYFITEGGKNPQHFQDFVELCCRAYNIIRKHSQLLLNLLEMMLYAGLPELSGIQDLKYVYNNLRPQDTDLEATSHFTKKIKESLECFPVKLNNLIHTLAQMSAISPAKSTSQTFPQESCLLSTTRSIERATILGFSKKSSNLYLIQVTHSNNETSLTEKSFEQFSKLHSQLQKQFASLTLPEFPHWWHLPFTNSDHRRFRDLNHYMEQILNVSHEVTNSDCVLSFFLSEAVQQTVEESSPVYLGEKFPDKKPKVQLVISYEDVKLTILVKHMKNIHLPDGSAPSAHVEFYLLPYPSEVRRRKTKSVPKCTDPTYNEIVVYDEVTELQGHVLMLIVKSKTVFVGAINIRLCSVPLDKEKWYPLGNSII
Chain of Dual specificity mitogen-activated protein kinase kinase 4 (Homo sapiens) (P45985 whole entry, the tested form may be a part): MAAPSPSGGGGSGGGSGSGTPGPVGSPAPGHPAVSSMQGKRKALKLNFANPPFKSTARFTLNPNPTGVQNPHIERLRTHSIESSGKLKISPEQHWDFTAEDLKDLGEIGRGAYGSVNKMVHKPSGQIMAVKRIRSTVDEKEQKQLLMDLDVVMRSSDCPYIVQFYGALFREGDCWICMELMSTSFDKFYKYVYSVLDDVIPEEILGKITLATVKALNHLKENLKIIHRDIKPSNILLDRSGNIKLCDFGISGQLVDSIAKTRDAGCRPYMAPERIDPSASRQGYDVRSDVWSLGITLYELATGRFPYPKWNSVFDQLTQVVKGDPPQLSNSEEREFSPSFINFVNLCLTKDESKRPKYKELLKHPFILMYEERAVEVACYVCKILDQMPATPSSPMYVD
Chain of TGF-beta receptor type-2 (Homo sapiens) (P37173 whole entry, the tested form may be a part): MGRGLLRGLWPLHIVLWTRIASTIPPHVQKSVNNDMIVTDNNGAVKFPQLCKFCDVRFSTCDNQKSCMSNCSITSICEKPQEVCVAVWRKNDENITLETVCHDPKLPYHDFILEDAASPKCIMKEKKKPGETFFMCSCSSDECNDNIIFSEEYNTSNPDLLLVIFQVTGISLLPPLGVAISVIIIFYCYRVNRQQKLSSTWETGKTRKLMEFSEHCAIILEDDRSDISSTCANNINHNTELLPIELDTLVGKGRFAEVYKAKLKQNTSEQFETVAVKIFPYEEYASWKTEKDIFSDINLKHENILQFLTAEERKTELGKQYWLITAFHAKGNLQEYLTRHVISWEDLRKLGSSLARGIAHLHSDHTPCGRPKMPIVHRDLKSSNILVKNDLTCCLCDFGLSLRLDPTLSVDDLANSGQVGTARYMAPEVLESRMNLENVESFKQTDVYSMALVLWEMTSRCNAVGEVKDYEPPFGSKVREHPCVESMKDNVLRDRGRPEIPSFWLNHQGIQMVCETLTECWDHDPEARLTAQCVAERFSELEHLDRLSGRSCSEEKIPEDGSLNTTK
Chain of Protein-tyrosine kinase 6 (Homo sapiens) (Q13882 whole entry, looked up, the tested form may be a part): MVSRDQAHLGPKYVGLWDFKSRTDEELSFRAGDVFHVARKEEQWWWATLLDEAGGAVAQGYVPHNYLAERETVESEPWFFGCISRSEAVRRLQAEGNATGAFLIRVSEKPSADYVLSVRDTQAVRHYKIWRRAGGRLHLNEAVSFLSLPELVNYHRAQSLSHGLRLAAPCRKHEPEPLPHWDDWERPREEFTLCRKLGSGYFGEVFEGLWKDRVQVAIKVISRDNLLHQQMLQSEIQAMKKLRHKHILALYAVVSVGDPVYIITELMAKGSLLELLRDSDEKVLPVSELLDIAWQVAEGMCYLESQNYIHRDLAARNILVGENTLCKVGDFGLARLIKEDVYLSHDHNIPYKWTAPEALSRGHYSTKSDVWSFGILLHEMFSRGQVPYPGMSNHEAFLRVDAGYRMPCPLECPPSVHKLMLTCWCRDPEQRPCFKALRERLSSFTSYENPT

Structure (SMILES)	Activity [1] [%]	Activity [2] [%]	Activity [3] [%]	Activity [4] [%]	Activity [5] [%]	Activity [6] [%]	Activity [7] [%]	Activity [8] [%]	Activity [9] [%]	Activity [10] [%]	Activity [11] [%]	Activity [12] [%]	Activity [13] [%]	Activity [14] [%]	Activity [15] [%]	Activity [16] [%]	Activity [17] [%]	Activity [18] [%]	Activity [19] [%]	Activity [20] [%]	further results
CCC(=O)Nc1ccc(C(=O)Nc2ccc(Nc3ncc4c(n3)N(C)c3ccc(C)cc3C(=O)N4C)cc2)cc1	63	64	3.5	77	100	100	89	100	86	100	85	100	88	93	96	55	81	100	74	88	Activity [21]: 70%; Activity [22]: 100%; Activity [23]: 93%; Activity [24]: 100%; Activity [25]: 93%
C=CC(=O)Nc1ccc(C(=O)Nc2ccc(Nc3ncc4c(n3)N(C)c3ccc(C)cc3C(=O)N4C)cc2)cc1	100	68	100	95	99	94	92	99	97	95	96	98	100	93	95	69	71	100	90	86	Activity [21]: 100%; Activity [22]: 99%; Activity [23]: 100%; Activity [24]: 96%; Activity [25]: 88%
